Calls of active or inactive are those of the source. The calls are words filed in the database; no cut-off is given here.
Columns and labels:
[1] = molecular target: T1, Fatty-acid amide hydrolase 1 (Homo sapiens, UniProt O00519); experiment: Drug metabolism assessed as human recombinant N-terminal FLAG/C-terminal His-tagged FAAH1 (32 to 579 residues)-mediated compound hydrolysis by measuring release of EPA at 25 uM after 2 hrs by LC/MS-MS analysis in presence of PF-3845; assay type: ADME
T1 sequence (O00519 whole entry): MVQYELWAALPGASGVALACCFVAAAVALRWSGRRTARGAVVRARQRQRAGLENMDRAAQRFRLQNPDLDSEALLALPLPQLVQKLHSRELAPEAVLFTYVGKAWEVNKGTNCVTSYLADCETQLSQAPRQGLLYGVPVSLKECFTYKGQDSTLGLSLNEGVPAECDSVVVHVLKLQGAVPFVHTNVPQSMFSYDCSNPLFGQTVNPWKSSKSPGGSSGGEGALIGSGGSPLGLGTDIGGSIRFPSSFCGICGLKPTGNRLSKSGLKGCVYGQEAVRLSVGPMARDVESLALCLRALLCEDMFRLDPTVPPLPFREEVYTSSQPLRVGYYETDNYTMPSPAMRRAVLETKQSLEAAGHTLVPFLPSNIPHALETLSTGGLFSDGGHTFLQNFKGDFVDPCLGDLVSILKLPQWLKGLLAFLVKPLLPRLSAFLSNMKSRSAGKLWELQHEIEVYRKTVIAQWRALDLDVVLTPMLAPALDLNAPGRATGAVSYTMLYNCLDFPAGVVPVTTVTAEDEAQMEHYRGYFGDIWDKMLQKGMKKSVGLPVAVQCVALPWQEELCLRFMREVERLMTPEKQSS

[2] = Drug uptake in Sprague-Dawley rat liver at 300 mg/kg, qd administered through oral gavage for 7 days measured 2 hrs post last dose by LC/MS/MS analysis; assay type: ADME, organism-based; details: read-out: Drug uptake
Plasma [3] = experiment: Drug metabolism in Sprague-Dawley rat plasma assessed as nicotinuric acid levels at 100 mg/kg, po administered as single dose after 6 hrs by LC/MS/MS analysis; assay type: ADME, organism-based; details: in vivo
How it was run: (§1)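 Single oral dose to Sprague Dawley rats; plasma collected at 0.25, 0.5, 1, 2, 4 and 6 hr; analytes in plasma quantified by LC/MS/MS.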

Plasma [4] = experiment: Metabolic stability in rat plasma at 5 uM up to 2 hrs by LC-MS-MS analysis; assay type: ADME, cell-free
How it was run: (§2)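 Plasma from each species diluted to 50% with 0.05 M PBS pH 7.4 and prewarmed to 37 °C; compound added at 5 µM final (from DMSO stock diluted in MeOH); triplicate incubations at 37 °C, sampled at 0, 30, 60, 120 min, quenched with acetonitrile containing internal standard, centrifuged, analysed by LC/MS/MS.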

Rattus norvegicus [5] = experiment: Cmax in jugular vein cannulated Sprague-Dawley rat assessed as N-(2-aminoethyl)nicotinamide at 30 mg/kg, po measured up to 140 mins; assay type: ADME, organism-based; design: dose 30 mg/kg, route oral; details: in vivo
How it was run: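 Sprague Dawley rats surgically fitted with indwelling jugular vein and portal vein cannulas; oral dosing, then serial blood draws from both portal and jugular veins at 10, 20, 40 min and 1, 2, 4, 6 hr post dose; plasma analysed for parent and metabolites by LC/MS/MS.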

Plasma [6] = experiment: Metabolic stability in beagle dog plasma at 5 uM up to 2 hrs by LC-MS-MS analysis; assay type: ADME, cell-free, Canis lupus familiaris; how it was run: as §2
Intestine = experiment: Drug metabolism in Sprague-Dawley rat intestine assessed as niacin formation at 300 mg/kg, qd administered through oral gavage for 7 days measured 2 hrs post last dose by LC/MS/MS analysis; assay type: ADME, organism-based; details: in vivo
Liver [7] = experiment: Drug metabolism in Sprague-Dawley rat liver assessed as nicotinuric acid formation at 300 mg/kg, qd administered through oral gavage for 7 days measured 2 hrs post last dose by LC/MS/MS analysis; assay type: ADME, organism-based; details: in vivo
Mus musculus [8] = experiment: Inhibition of VLDL cholesterol levels in po dosed ApoE*3-Leiden mouse plasma administered for 16 weeks; assay type: functional, organism-based
How it was run: (§3)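 Transgenic ApoE*3-Leiden mice on high-cholesterol Western-type diet dosed over 16 weeks; plasma PCSK9, total cholesterol, triglycerides and lipoprotein profile (VLDL, LDL) assessed at study end.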

Mus musculus [9] = experiment: Inhibition of LDL cholesterol levels in po dosed ApoE*3-Leiden mouse plasma administered for 16 weeks; assay type: functional, organism-based; how it was run: as §3
[10] = Drug uptake in Sprague-Dawley rat intestine at 300 mg/kg, qd administered through oral gavage for 7 days measured 2 hrs post last dose by LC/MS/MS analysis; assay type: ADME, organism-based; details: read-out: Drug uptake
[11] = AUClast in Sprague-Dawley rat at 100 mg/kg, po administered as single dose measured up to 6 hrs post dose by LC/MS/MS analysis; assay type: ADME, organism-based; design: dose 100 mg/kg, time < 6 hr, route oral; details: in vivo; how it was run: as §1
[12] = Cmax in Sprague-Dawley rat at 100 mg/kg, po administered as single dose measured up to 6 hrs post dose by LC/MS/MS analysis; assay type: ADME, organism-based; design: dose 100 mg/kg, route oral; details: in vivo; how it was run: as §1
[13] = Plasma concentration in Sprague-Dawley rat at 300 mg/kg, po administered for 7 days measured 4 hrs post dose on day 7; assay type: ADME, organism-based
How it was run: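 Male Sprague Dawley rats in groups of 4 received 300 mg/kg orally once daily for up to 14 days. Animals were sacrificed on days 1, 3, 7 and 14, with plasma and tissues (brain, epididymal fat, liver, muscle) collected 4 h after dosing. Samples were analysed by LC/MS/MS for parent compound, salicylic acid and salicyluric acid.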

Liver [14] = experiment: Drug metabolism in Sprague-Dawley rat liver assessed as salicylic acid formation at 300 mg/kg, po administered for 14 days followed by 7 day washout cycle measured on day 21; assay type: ADME, organism-based; details: in vivo
[15] = Inhibition of NFkappaB in mouse RAW264.7 cells preincubated for 2 hrs followed by LPS addition for 3 hrs by luciferase reporter gene assay relative to control; assay type: cell-based
Muscle tissue = experiment: Drug metabolism in Sprague-Dawley rat muscle assessed as salicylic acid formation at 300 mg/kg, po administered for 14 days followed by 7 day washout cycle measured on day 21; assay type: ADME, organism-based; details: in vivo
[16] = Drug metabolism in Sprague-Dawley rat epididymal fat assessed as salicylic acid formation at 300 mg/kg, po administered for 14 days followed by 7 day washout cycle measured on day 21; assay type: ADME, organism-based, Epididymal fat pad; details: in vivo
Rattus norvegicus [17] = experiment: AUClast in Sprague-Dawley rat assessed as salicyluric acid at 300 mg/kg, po measured up to 24 hrs post dose; assay type: ADME, organism-based; design: time < 24 hr, dose 300 mg/kg, route oral; details: in vivo
How it was run: (§4)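 Single oral dose of 300 mg/kg to Sprague Dawley rats. Plasma collected at 0, 0.5, 1, 2, 4, 8 and 24 hr. Analytes were the parent, the salicylate-linker and linker-DHA metabolites, salicylic acid and salicyluric acid; Cmax and AUClast derived.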

Liver [18] = experiment: Drug metabolism in Sprague-Dawley rat liver assessed as salicylic acid formation at 300 mg/kg, po administered for 7 days measured 4 hrs post dose on day 7; assay type: ADME, organism-based; details: in vivo
How it was run: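 Male Sprague Dawley rats, groups of 4, dosed orally at 300 mg/kg once daily for 14 days. Animals killed on days 1, 3, 7 and 14, with plasma, brain, epididymal fat, liver and muscle taken 4 hr after dosing. Parent, salicylic acid and salicyluric acid were measured.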

Liver [19] = experiment: Drug metabolism in Sprague-Dawley rat liver assessed as salicyluric acid formation at 300 mg/kg, po administered for 14 days followed by 7 day washout cycle measured on day 21; assay type: ADME, organism-based; details: in vivo
Rattus norvegicus [20] = experiment: AUClast in Sprague-Dawley rat assessed as salicylic acid at 300 mg/kg, po measured up to 24 hrs post dose; assay type: ADME, organism-based; design: time < 24 hr, dose 300 mg/kg, route oral; details: in vivo; how it was run: as §4
Plasma [21] = experiment: Drug metabolism in Sprague-Dawley rat plasma assessed as salicyluric acid formation at 300 mg/kg, po measured up to 24 hrs post dose; assay type: ADME, organism-based; details: in vivo; how it was run: as §4

For CC/C=C\C/C=C\C/C=C\C/C=C\C/C=C\CCCC(=O)NCCNC(=O)c1cccnc1, the Drug metabolism [1] was “metabolite_notdetected”, the concentration at 2 h [2] was 7.5 ng/g and the Drug metabolism (Plasma [3]) was over 200 ng/mL. For the same compound, the Stability (Plasma [4]) was “Stable”, the Cmax (Rattus norvegicus [5]) was 336 ng/mL and the Stability (Plasma [6]) was “Stable”. For the same compound, the Drug metabolism (Intestine) was 279 ng/g, the Drug metabolism (Liver [7]) was 1356 ng/g and the inhibition (Mus musculus [8]) was “Active”. For the same compound, the inhibition (Mus musculus [9]) was “Active”, the concentration at 2 h [10] was 6750 ng/g and the AUC(0-t) at 6 h [11] was 172 ng·h/mL. For the same compound, the Cmax [12] was 212 ng/mL.
For CC/C=C\C/C=C\C/C=C\C/C=C\C/C=C\C/C=C\CCC(=O)NCCNC(=O)c1ccccc1O [EDASALONEXENT], the concentration at 4 h [13] was 116 ng/mL, the Drug metabolism (Liver [14]) was “metabolite_notdetected” and the IC50 [15] was 25.4 µM. The Drug metabolism (Muscle tissue) was “metabolite_notdetected”, the Drug metabolism [16] was “metabolite_notdetected” and the AUClast (Rattus norvegicus [17]) was 2937 ng·h/mL. The Drug metabolism (Liver [18]) was 235.91 ng/g, the Drug metabolism (Liver [19]) was “metabolite_notdetected” and the AUClast (Rattus norvegicus [20]) was 229 ng·h/mL. The Drug metabolism (Plasma [21]) was “metabolite_detected”.
